The source of these data is ChEMBL document CHEMBL1154606 (J Med Chem, 2009).

Experiment [1] has as its target T1, Neuromedin-K receptor (Cavia porcellus, UniProt P30098). Kind of experiment: Antagonist activity at […] guinea pig NK3 receptor A1142.58T mutant expressed in HEK293 cells assessed as inhibition of [MePhe7]NKB-induced accumulation of [3H]inositol phosphate. It counts as functional, cell-based. Put shortly: (§1)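 HEK293 cells transiently transfected with NK3 receptor, labeled with myo-[³H]-inositol and assayed 48 h post-transfection in HBSS/HEPES pH 7.4 with 8 mM LiCl. Fixed antagonist concentrations were preincubated 20 min at 37 °C, then [MePhe⁷]NKB (0.1 nM–10 μM) was added for 45 min at 37 °C. [³H]IP was captured on yttrium silicate beads. Agonist EC50 shifts gave dose ratios for Schild regression. Six curves from three transfections.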

For a further experiment, the target named is Substance-P receptor (Homo sapiens, UniProt P25103). As to the kind of experiment: Displacement of [3H]substance P from human recombinant NK1 receptor expressed in HEK293 cells. It is filed as cell-based. Put shortly: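 hNK1 membranes from transient HEK293 (2.5 μg protein/well) in 50 mM HEPES, 3 mM MnCl2, 2 μM phosphoramidon, 16.8 μM leupeptin, 0.04% BSA, pH 7.4. Incubated with 0.6 nM [³H]substance P plus 10 inhibitor concentrations (0.0003–10 μM) for 75 min at RT. Nonspecific binding defined with 10 μM CP-96,345. Ki by Cheng-Prusoff; three experiments in duplicate.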
(Displacement assays read how much labelled ligand stays bound in the presence of the test substance.)

Experiment [2] concerns the target T2, Neuromedin-K receptor (Cavia porcellus, UniProt P30098).
T2 sequence (P30098 whole entry): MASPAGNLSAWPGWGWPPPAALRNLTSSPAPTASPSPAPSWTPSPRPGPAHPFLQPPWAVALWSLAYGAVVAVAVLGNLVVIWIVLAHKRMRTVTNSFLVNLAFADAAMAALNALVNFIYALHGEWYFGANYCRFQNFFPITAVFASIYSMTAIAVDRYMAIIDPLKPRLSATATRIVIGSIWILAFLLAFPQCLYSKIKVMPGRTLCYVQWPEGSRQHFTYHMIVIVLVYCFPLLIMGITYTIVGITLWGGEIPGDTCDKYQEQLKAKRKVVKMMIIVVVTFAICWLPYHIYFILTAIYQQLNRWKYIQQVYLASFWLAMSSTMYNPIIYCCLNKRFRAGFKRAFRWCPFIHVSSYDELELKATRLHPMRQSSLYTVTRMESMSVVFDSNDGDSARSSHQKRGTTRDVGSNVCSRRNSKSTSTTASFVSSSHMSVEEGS
As to the kind of experiment: Displacement of [3H]osanetant from guinea pig recombinant NK3 receptor expressed in HEK293 cells. It counts as cell-based. Put shortly: (§2)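 Membranes from transiently transfected HEK293 cells (5 μg protein/well) in 50 mM Tris-HCl, 4 mM MnCl2, 1 μM phosphoramidon, 0.1% BSA, pH 7.4. Nonspecific binding defined with 10 μM competitor. Filtered on GF/C. Ki by Cheng-Prusoff; three experiments in duplicate.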

In experiment [3] the target is T3, Neuromedin-K receptor (Homo sapiens, UniProt P29371).
T3 sequence (P29371 whole entry): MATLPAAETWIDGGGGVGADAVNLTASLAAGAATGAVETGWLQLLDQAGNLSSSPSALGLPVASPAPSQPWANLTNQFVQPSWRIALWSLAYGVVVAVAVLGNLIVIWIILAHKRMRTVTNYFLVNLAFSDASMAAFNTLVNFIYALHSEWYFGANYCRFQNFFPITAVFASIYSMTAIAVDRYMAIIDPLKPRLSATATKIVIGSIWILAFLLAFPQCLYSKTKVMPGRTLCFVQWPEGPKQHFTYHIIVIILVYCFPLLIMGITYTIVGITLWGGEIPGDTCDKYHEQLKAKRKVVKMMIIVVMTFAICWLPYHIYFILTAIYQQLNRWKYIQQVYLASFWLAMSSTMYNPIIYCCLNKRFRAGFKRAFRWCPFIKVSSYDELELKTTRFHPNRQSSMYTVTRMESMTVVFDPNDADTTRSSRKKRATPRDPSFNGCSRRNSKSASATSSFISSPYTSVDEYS
Kind of experiment: Antagonist activity at wild type human NK3 receptor expressed in HEK293 cells assessed as inhibition of [MePhe7]NKB-induced accumulation of [3H]inositol phosphate. It is filed as functional, cell-based. To be noted: read-out: pA2 (converted). Put shortly: as §1

The target in experiment [4] is T3, Neuromedin-K receptor. Kind of experiment: Displacement of [3H]osanetant from human recombinant NK3 receptor expressed in HEK293 cells. It is filed as cell-based. Put shortly:
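Membranes from transiently transfected HEK293 cells (5 μg protein/well) in 50 mM Tris-HCl, 4 mM MnCl2, 1 μM phosphoramidon, 0.1% BSA, pH 7.4. […] Nonspecific binding defined with 10 μM competitor. Filtered on GF/C. Ki by Cheng-Prusoff; three experiments in duplicate.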

The target of experiment [5] is T4, Substance-K receptor (Homo sapiens, UniProt P21452).
T4 sequence (P21452 whole entry): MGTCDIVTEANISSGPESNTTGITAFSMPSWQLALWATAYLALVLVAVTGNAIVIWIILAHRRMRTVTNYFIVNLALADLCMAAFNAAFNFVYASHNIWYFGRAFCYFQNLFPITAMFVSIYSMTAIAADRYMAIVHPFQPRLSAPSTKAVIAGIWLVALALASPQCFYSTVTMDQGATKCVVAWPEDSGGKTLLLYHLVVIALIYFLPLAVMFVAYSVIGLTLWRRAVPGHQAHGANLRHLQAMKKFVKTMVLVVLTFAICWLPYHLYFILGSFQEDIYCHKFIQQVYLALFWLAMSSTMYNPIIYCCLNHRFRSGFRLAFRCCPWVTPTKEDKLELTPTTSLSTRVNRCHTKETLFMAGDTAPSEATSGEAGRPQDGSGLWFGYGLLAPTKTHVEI
As to the kind of experiment: Displacement of [3H]SR48968 from human recombinant NK2 receptor expressed in HEK293 cells. It is filed as cell-based. Put shortly:
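hNK2 membranes from transient HEK293 (2.5 μg protein/well) in 50 mM Tris-HCl, 3 mM MnCl2, 4 μg/mL chymostatin, 0.04% BSA, pH 7.4. Incubated with 0.32 nM [³H]SR 48968 plus 10 inhibitor concentrations (0.0003–10 μM) for 75 min at RT. Ki by Cheng-Prusoff; three experiments in duplicate.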

For experiment [6], the target named is T1, Neuromedin-K receptor. As to the kind of experiment: Displacement of [3H]osanetant from guinea pig recombinant NK3 receptor A1142.58T expressed in HEK293 cells. It is filed as cell-based. Put shortly:
as §2

Experiment [7] has as its target T2, Neuromedin-K receptor. Kind of experiment: Antagonist activity at wild type guinea pig NK3 receptor expressed in HEK293 cells assessed as inhibition of [MePhe7]NKB-induced accumulation of [3H]inositol phosphate. It counts as functional, cell-based. The conditions noted are these: read-out: pA2 (converted). Put shortly:
as §1

The target in experiment [8] is T5, Neuromedin-K receptor (Cavia porcellus) (UniProt P30098).
T5 sequence (whole entry): T2 sequence (P30098 whole entry)
The conditions noted are these: HEK293.

Experiment [9] addresses T5, Neuromedin-K receptor (Cavia porcellus). The conditions noted are these: HEK293. This is another data set of the same source.
Experiment [10] has as its system Neurokinin 3 receptor (Cavia porcellus). Kind of experiment: Equilibrium binding affinity to guinea pig NK3 receptor A1142.58T mutant expressed in HEK293 cells.
In experiment [11] the target is T6, Neuromedin-K receptor (Homo sapiens) (UniProt P29371).
T6 sequence (whole entry): T3 sequence (P29371 whole entry)
To be noted: HEK293.

For experiment [12], the target named is T6, Neuromedin-K receptor (Homo sapiens). To be noted: HEK293. The source holds these as a separate data set.
Experiment [13] concerns the target T3, Neuromedin-K receptor. As to the kind of experiment: Agonist activity at human NK3 receptor expressed in cells assessed as accumulation of [3H]inositol phosphate. It is filed as functional, cell-based. Put shortly:
(§3)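 At 48 h, preincubated 10 min at RT in HBSS/20 mM HEPES pH 7.4 with 8 mM LiCl, then stimulated with [MePhe⁷]NKB (0.1 nM–10 μM) for 45 min at 37 °C. Inositol phosphates were extracted with formic acid, captured on yttrium silicate beads and counted. EC50 and Hill slope were derived.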

Experiment [14] has as its target T4, Substance-K receptor. As to the kind of experiment: Binding affinity to human NK2 receptor.
Experiment [15] concerns the target T2, Neuromedin-K receptor. As to the kind of experiment: Agonist activity at guinea pig NK3 receptor expressed in cells assessed as accumulation of [3H]inositol phosphate. It counts as functional, cell-based. Put shortly:
as §3

Experiment [16] addresses T3, Neuromedin-K receptor. As to the kind of experiment: Binding affinity to human NK3 receptor.

Where a SMILES comes first, the peptide text is derived from it. [ ]: non-standard residue; d: D form. NMeF = CN[C@@H](Cc1ccccc1)C(=O)O

Chain of Substance-P receptor (P25103 whole entry): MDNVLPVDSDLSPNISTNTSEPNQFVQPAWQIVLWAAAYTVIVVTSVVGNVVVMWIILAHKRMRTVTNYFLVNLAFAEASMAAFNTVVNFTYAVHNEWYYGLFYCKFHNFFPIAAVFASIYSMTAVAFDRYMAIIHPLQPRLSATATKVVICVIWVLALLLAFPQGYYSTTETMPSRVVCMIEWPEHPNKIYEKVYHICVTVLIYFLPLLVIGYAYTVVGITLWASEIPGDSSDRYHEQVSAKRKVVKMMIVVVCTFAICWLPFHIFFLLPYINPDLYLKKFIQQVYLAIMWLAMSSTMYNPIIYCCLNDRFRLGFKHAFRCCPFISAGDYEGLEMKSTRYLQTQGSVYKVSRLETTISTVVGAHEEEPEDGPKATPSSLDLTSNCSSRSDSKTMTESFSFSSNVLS

`CC(=O)N(C)C1CCN(CCC(C)(C(=O)N(C)Cc2ccc(F)c(C(F)(F)F)c2)c2ccc(Cl)c(Cl)c2)CC1` (stereo unspecified): the pA2 (usually a measure of antagonist potency on a negative log scale) on Neuromedin-K receptor [1] is listed as 7.83. The Ki – broadly, the dissociation constant of the complex between target and ligand, obtained from inhibition or displacement – on Substance-P receptor worked out at 152 nM; at Neuromedin-K receptor [2] it was 3.5 nM; at Neuromedin-K receptor [4] it was 3.1 nM; on Substance-K receptor [5], 515 nM; at Neuromedin-K receptor [6] it was 2.7 nM. In addition, the Kb on Neuromedin-K receptor [3] is 7.76 nM.
As for `CN(Cc1ccc(F)c(C(F)(F)F)c1)C(=O)C(C)(CCN1CCC(N2CCCC2=O)CC1)c1ccc(Cl)c(Cl)c1` (stereo unspecified), on Neuromedin-K receptor [1], the pA2 was 7.96. Moreover, the Ki turned out to be 182 nM on Substance-P receptor; 1.6 nM at Neuromedin-K receptor [2]; 0.8 nM at Neuromedin-K receptor [4]; 109 nM at Substance-K receptor [5]; 1.8 nM on Neuromedin-K receptor [6]. Besides, the Kb on Neuromedin-K receptor [3] was 8.91 nM.
`CC(=O)N(C)C1CCN(CCC(C)(C(=O)N(C)Cc2ccccc2Cl)c2ccc(Cl)c(Cl)c2)CC1` (stereo unspecified): the pA2 on Neuromedin-K receptor [1] was determined as 7.53. The Ki was found to be 70.9 nM at Substance-P receptor; 8 nM on Neuromedin-K receptor [2]; 10.4 nM on Neuromedin-K receptor [4]; 953 nM on Substance-K receptor [5]; 11.9 nM at Neuromedin-K receptor [6]. Further, the Kb at Neuromedin-K receptor [3] is 18.2 nM; on Neuromedin-K receptor [7], 24 nM.
As to `CC(=O)N(C)C1(c2ccccc2)CCN(CCC[C@]2(c3ccc(Cl)c(Cl)c3)CCCN(C(=O)c3ccccc3)C2)CC1` [OSANETANT], the T1/2 in experiment [8] was 31.5 min; in [9], 10.2 min; in [11], 10.1 min; in [12], 4.01 min. Binding in experiment [10] was put at a Kd of 0.08 nM.
Take `CSCC[C@H](NC(=O)[C@H](CC(C)C)NC(=O)CNC(=O)[C@H](Cc1ccccc1)N(C)C(=O)[C@H](Cc1ccccc1)NC(=O)[C@H](Cc1ccccc1)NC(=O)[C@H](CC(=O)O)NC(=O)[C@H](Cc1cnc[nH]1)NC(=O)[C@H](CCSC)NC(=O)[C@@H](N)CC(=O)O)C(N)=O` (H-DMHDFF[NMeF]GLM-NH2): the EC50 at Neuromedin-K receptor [13] and at Neuromedin-K receptor [15] was 0.6 nM throughout. Besides, the results for the Ki on Substance-K receptor [14] and on Neuromedin-K receptor [16] were 1600 nM and 0.3 nM, respectively.
